The values below come from ChEMBL document CHEMBL1148641, “Design and synthesis of novel sulfonamide-containing bradykinin hB2 receptor antagonists. 1. Synthesis and SAR of alpha,alpha-dimethylglycine sulfonamides” (J Med Chem, 2006).

For assay [1], the target named is T1, B2 bradykinin receptor (Homo sapiens, UniProt P30411).
T1 sequence (P30411 whole entry): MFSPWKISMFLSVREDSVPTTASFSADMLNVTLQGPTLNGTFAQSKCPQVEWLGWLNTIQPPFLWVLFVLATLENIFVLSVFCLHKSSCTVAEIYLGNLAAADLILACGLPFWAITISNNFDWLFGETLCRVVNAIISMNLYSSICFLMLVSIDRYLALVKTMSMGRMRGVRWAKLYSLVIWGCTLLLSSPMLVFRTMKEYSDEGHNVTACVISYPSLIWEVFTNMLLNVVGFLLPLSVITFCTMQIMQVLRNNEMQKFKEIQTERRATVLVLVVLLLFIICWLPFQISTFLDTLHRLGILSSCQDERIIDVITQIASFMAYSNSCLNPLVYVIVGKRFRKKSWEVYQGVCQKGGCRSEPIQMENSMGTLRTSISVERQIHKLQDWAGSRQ
Nature of the assay: Displacement of [3H]BK from human B2 receptor transfected in CHO cells. The format is cell-based. In short, it runs like this: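 Membranes from stably transfected CHO cells (100-150 µg/mL) incubated 60 min at room temperature with [³H]BK at 0.1-0.2 nM in TES buffer pH 7.4 with 1,10-phenanthroline, bacitracin and BSA, 1% DMSO final. Competitor 1 pM-10 µM; nonspecific binding with 1 µM BK. Filtration, scintillation counting; IC50 converted to pKi by Cheng-Prusoff.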

Assay [2] concerns the target T1, B2 bradykinin receptor. Nature of the assay: Activity at human B2 receptor transfected in CHO cells assessed as ability to antagonize BK-induced inositol-phosphate accumulation. The note with it: read-out: pA2 (converted). In kind it is functional, cell-based. The procedure, abridged: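 Stably transfected CHO cells (1.8 × 10⁵/well) grown overnight at 37 °C, then labeled 24 h with [³H]myo-inositol (1 µCi/well). Antagonist preincubation 20 min at a nanomolar concentration, then BK 1 × 10^-11 to 1 × 10^-5 M for 40 min at 37 °C in LiCl-containing buffer, pH 7.4. IP1 radioactivity by liquid scintillation; pA₂ from EC50 concentration-ratios of sigmoidal fits.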

For `Cc1ccc2cccc(OCc3c(Cl)ccc(S(=O)(=O)NC(C)(C)C(=O)NCCCNCc4ccc(S(C)(=O)=O)cc4)c3Cl)c2n1`, the inhibition constant Ki in assay [1] was 79.4 nM.

In turn, `Cc1cc(C)c2cccc(OCc3c(Cl)ccc(S(=O)(=O)NC(C)(C)C(=O)N4CCN(C(=O)C[C@@H](N)CCCN(C)C)CC4)c3Cl)c2n1` showed a Ki in assay [1] of 0.631 nM. In addition, the Kb in assay [2] is 2.51 nM.

On to `Cc1ccc2cccc(OCc3c(Cl)ccc(S(=O)(=O)NC(C)(C)C(=O)N4CCN(C(=N)NCCCCCCN)CC4)c3Cl)c2n1`, for which, in assay [1], the Ki is 1 nM. The Kb in assay [2] was 7.94 nM.

Turning to `Cc1ccc2cccc(OCc3c(Cl)ccc(S(=O)(=O)NC(C)(C)C(=O)N4CCN(C(=O)C[C@@H](N)CCCCN=C(N)N)CC4)c3Cl)c2n1`, in assay [1], the Ki was 1.26 nM. For the same compound, the Kb in assay [2] was 7.94 nM.

`Cc1ccc2cccc(OCc3c(Cl)ccc(S(=O)(=O)NC(C)(C)C(=O)N4CCN(C(=O)[C@@H](N)CCCCN(C)C)CC4)c3Cl)c2n1` showed an inhibition constant Ki in assay [1] of 2 nM. In addition, in assay [2], the Kb was 11.2 nM.

On to `Cc1ccc2cccc(OCc3c(Cl)ccc(S(=O)(=O)NC(C)(C)C(=O)NCCN)c3Cl)c2n1`, for which the Ki in assay [1] was 100 nM.

Regarding `Cc1ccc2cccc(OCc3c(Cl)ccc(S(=O)(=O)NC(C)(C)C(=O)NCCCN(C)C)c3Cl)c2n1`, the Ki in assay [1] is 200 nM.

Take `Cc1cc(C)c2cccc(OCc3c(Cl)ccc(S(=O)(=O)N4CCC[C@@H]4C(=O)NCCCNC(=O)c4ccc(C(=N)N)cc4)c3Cl)c2n1`: the affinity in assay [1], expressed as Ki, was 0.794 nM.

Turning to `Cc1cc(C)c2cccc(OCc3c(Cl)ccc(S(=O)(=O)NC(C)(C)C(=O)NCCCN)c3Cl)c2n1`, the affinity in assay [1], expressed as Ki, was 25.1 nM.

For `Cc1ccc2cccc(OCc3c(Cl)ccc(S(=O)(=O)NC(C)(C)C(=O)NCCCNCc4ccc(N(C)C)cc4)c3Cl)c2n1`, affinity in assay [1] was put at a Ki of 158 nM.

On to `Cc1ccc2cccc(OCc3c(Cl)ccc(S(=O)(=O)NC(C)(C)C(=O)NCCCN4CCOCC4)c3Cl)c2n1`, for which the inhibitory constant (Ki) in assay [1] is 631 nM. Against the preceding compound, the Ki is about 4-fold higher.

As for `Cc1ccc2cccc(OCc3c(Cl)ccc(S(=O)(=O)NC(C)(C)C(=O)NCCCNCc4ccoc4)c3Cl)c2n1`, in assay [1], the affinity corresponds to a Ki of 316 nM. Against the preceding compound, the Ki is about 2-fold lower.

In assay [1], `Cc1ccc2cccc(OCc3c(Cl)ccc(S(=O)(=O)NC(C)(C)C(=O)N4CCN(CCCCCCN)CC4)c3Cl)c2n1` gave a Ki of 2.51 nM. Moreover, the Kb in assay [2] is 20 nM.

Consider `COCCNC(=O)C(C)(C)NS(=O)(=O)c1ccc(Cl)c(COc2cccc3ccc(C)nc23)c1Cl`, for which, in assay [1], the inhibition constant Ki was 7940 nM.

In assay [1], `Cc1ccc2cccc(OCc3c(Cl)ccc(S(=O)(=O)NC(C)(C)C(=O)NCCCN4CCN(C)CC4)c3Cl)c2n1` gave a Ki of 251 nM. Against the preceding compound, the Ki is about 32-fold lower.

For the compound `Cc1ccc2cccc(OCc3c(Cl)ccc(S(=O)(=O)NC(C)(C)C(=O)N4CCCNCCC4)c3Cl)c2n1`, the affinity in assay [1] corresponds to a Ki of 100 nM.

In turn, `Cc1ccc2cccc(OCc3c(Cl)ccc(S(=O)(=O)NC(C)(C)C(=O)N4CCN(C(=N)NCCCN)CC4)c3Cl)c2n1` showed an inhibition constant Ki in assay [1] of 1.58 nM. Also, in assay [2], the Kb was 11 nM.

In the case of `Cc1ccc2cccc(OCc3c(Cl)ccc(S(=O)(=O)NC(C)(C)C(=O)N4CCN(CCCCCCN=C(N)N)CC4)c3Cl)c2n1`, the Ki in assay [1] is 1.58 nM. Besides, the Kb in assay [2] was 7.94 nM.

On to `Cc1ccc2cccc(OCc3c(Cl)ccc(S(=O)(=O)NC(C)(C)C(=O)N4CCN(C(=O)CN5CCNCC5)CC4)c3Cl)c2n1`, for which the Ki in assay [1] was 3.98 nM. Besides, in assay [2], the Kb was 25.1 nM.

`COCCCNC(=O)C(C)(C)NS(=O)(=O)c1ccc(Cl)c(COc2cccc3ccc(C)nc23)c1Cl` showed a Ki in assay [1] of 398 nM. This counts as sub-micromolar.

`Cc1ccc2cccc(OCc3c(Cl)ccc(S(=O)(=O)NC(C)(C)C(=O)NCCCN=C(N)N)c3Cl)c2n1` gave a Ki in assay [1] of 39.8 nM.

With `Cc1ccc2cccc(OCc3c(Cl)ccc(S(=O)(=O)NC(C)(C)C(=O)NC4CCNCC4)c3Cl)c2n1`, the Ki in assay [1] is 79.4 nM.

As for `Cc1ccc2cccc(OCc3c(Cl)ccc(S(=O)(=O)NC(C)(C)C(=O)NCCN=C(N)N)c3Cl)c2n1`, in assay [1], the Ki was 20 nM.

For `Cc1ccc2cccc(OCc3c(Cl)ccc(S(=O)(=O)NC(C)(C)C(=O)Nc4ccccc4)c3Cl)c2n1`, the Ki in assay [1] is 7940 nM.

In turn, `Cc1ccc2cccc(OCc3c(Cl)ccc(S(=O)(=O)NC(C)(C)C(=O)NCCCNC(=O)c4ccc(C(=N)N)cc4)c3Cl)c2n1` showed an inhibition constant Ki in assay [1] of 20 nM.

Compound `COc1ccc(CNCCCNC(=O)C(C)(C)NS(=O)(=O)c2ccc(Cl)c(COc3cccc4ccc(C)nc34)c2Cl)cc1` gave a Ki in assay [1] of 200 nM.

In assay [1], `Cc1ccc2cccc(OCc3c(Cl)ccc(S(=O)(=O)NC(C)(C)C(=O)NCCCNCc4ccc(F)cc4)c3Cl)c2n1` gave a Ki of 398 nM.

For `Cc1ccc2cccc(OCc3c(Cl)ccc(S(=O)(=O)NC(C)(C)C(=O)NCCCc4ccccc4)c3Cl)c2n1`, the Ki in assay [1] was > 10000 nM.

In turn, `Cc1ccc2cccc(OCc3c(Cl)ccc(S(=O)(=O)NC(C)(C)C(=O)NCCCNCc4ccc(C(N)=O)cc4)c3Cl)c2n1` gave a Ki in assay [1] of 126 nM.

As to `Cc1cc(C)c2cccc(OCc3c(Cl)ccc(S(=O)(=O)NC(C)(C)C(=O)N4CCN(C(=O)C[C@@H](N)CCCCN(C)C)CC4)c3Cl)c2n1`, in assay [1], the Ki was 0.501 nM. In addition, in assay [2], the Kb was 2.51 nM.

Take `Cc1ccc2cccc(OCc3c(Cl)ccc(S(=O)(=O)NC(C)(C)C(=O)NCCc4ccccc4)c3Cl)c2n1`: the Ki in assay [1] was > 10000 nM.

For the compound `Cc1ccc2cccc(OCc3c(Cl)ccc(S(=O)(=O)NC(C)(C)C(=O)N4CCN(CCN=C(N)N)CC4)c3Cl)c2n1`, the affinity in assay [1], expressed as Ki, was 10 nM. For the same compound, in assay [2], the Kb was 39.8 nM.

Consider `Cc1ccc(CNCCCNC(=O)C(C)(C)NS(=O)(=O)c2ccc(Cl)c(COc3cccc4ccc(C)nc34)c2Cl)cc1`, for which the Ki in assay [1] is 200 nM.

With `CC(=O)N[C@@H](CCCCN(C)C)C(=O)N1CCN(C(=O)C(C)(C)NS(=O)(=O)c2ccc(Cl)c(COc3cccc4ccc(C)nc34)c2Cl)CC1`, in assay [1], the Ki is 10 nM. The Kb in assay [2] was 20 nM.

In turn, `Cc1ccc2cccc(OCc3c(Cl)ccc(S(=O)(=O)NC(C)(C)C(=O)N4CCN(C(=N)N)CC4)c3Cl)c2n1` had a Ki in assay [1] of 3.98 nM. Also, the Kb in assay [2] was 39.8 nM.

`Cc1ccc2cccc(OCc3c(Cl)ccc(S(=O)(=O)NC(C)(C)C(=O)N=C(N)N)c3Cl)c2n1` gave a Ki in assay [1] of 63.1 nM.

In assay [1], `Cc1ccc2cccc(OCc3c(Cl)ccc(S(=O)(=O)NC(C)(C)C(=O)NCCN4CCCCC4)c3Cl)c2n1` showed an inhibition constant Ki of 316 nM. Compared with the last compound, the Ki is about 5-fold higher.

In assay [1], `Cc1ccc2cccc(OCc3c(Cl)ccc(S(=O)(=O)NC(C)(C)C(=O)N4CCN(C(=O)[C@@H](N)CCCN(C)C)CC4)c3Cl)c2n1` showed a Ki of 0.398 nM. For the same compound, the Kb in assay [2] is 25.1 nM.

As to `Cc1cc(C)c2cccc(OCc3c(Cl)ccc(S(=O)(=O)NC(C)(C)C(=O)N4CCN(C(=N)NCCCN)CC4)c3Cl)c2n1`, in assay [1], the Ki is 1 nM. For the same compound, the Kb in assay [2] is 2.51 nM.

Turning to `Cc1ccc2cccc(OCc3c(Cl)ccc(S(=O)(=O)NC(C)(C)C(=O)N4CCCNCC4)c3Cl)c2n1`, affinity in assay [1] was put at a Ki of 25.1 nM.

Turning to `Cc1ccc2cccc(OCc3c(Cl)ccc(S(=O)(=O)NC(C)(C)C(=O)NCc4ccccc4)c3Cl)c2n1`, the inhibition constant (Ki) in assay [1] is > 10000 nM.

On to `Cc1ccc2cccc(OCc3c(Cl)ccc(S(=O)(=O)NC(C)(C)C(=O)N4CCN(C(=O)C[C@@H](N)CCCCN(C)C)CC4)c3Cl)c2n1`, for which the Ki in assay [1] is 0.631 nM. Moreover, the Kb in assay [2] was 39.8 nM.

`Cc1ccc2cccc(OCc3c(Cl)ccc(S(=O)(=O)NC(C)(C)C(=O)NCCCNCc4ccccn4)c3Cl)c2n1` showed an inhibition constant (Ki) in assay [1] of 39.8 nM.

`Cc1ccc2cccc(OCc3c(Cl)ccc(S(=O)(=O)NC(C)(C)C(=O)NCCCCN)c3Cl)c2n1`: the affinity in assay [1], expressed as Ki, was 200 nM.

Take `Cc1ccc2cccc(OCc3c(Cl)ccc(S(=O)(=O)NC(C)(C)C(=O)NCCCNCc4ccc(Cl)cc4)c3Cl)c2n1`: in assay [1], the inhibition constant (Ki) was 794 nM.

Compound `Cc1ccc2cccc(OCc3c(Cl)ccc(S(=O)(=O)NC(C)(C)C(=O)NCCCNCc4ccccc4)c3Cl)c2n1` gave an inhibition constant Ki in assay [1] of 200 nM.

In assay [1], `Cc1ccc2cccc(OCc3c(Cl)ccc(S(=O)(=O)NC(C)(C)C(=O)NCCN4CCOCC4)c3Cl)c2n1` showed an inhibitory constant (Ki) of 2510 nM.

Take `Cc1cc(C)c2cccc(OCc3c(Cl)ccc(S(=O)(=O)NC(C)(C)C(=O)NCCCNc4ccc(C(=N)N)cc4)c3Cl)c2n1`: affinity in assay [1] was put at a Ki of 7.94 nM.

With `Cc1ccc2cccc(OCc3c(Cl)ccc(S(=O)(=O)NC(C)(C)C(=O)NCCCNCc4ccc(O)cc4)c3Cl)c2n1`, in assay [1], affinity was put at a Ki of 79.4 nM.

For `Cc1ccc2cccc(OCc3c(Cl)ccc(S(=O)(=O)NC(C)(C)C(=O)NCC4CCNCC4)c3Cl)c2n1`, in assay [1], the Ki was 158 nM.

For `Cc1ccc2cccc(OCc3c(Cl)ccc(S(=O)(=O)NC(C)(C)C(=O)NCCCN)c3Cl)c2n1`, in assay [1], the Ki is 158 nM.

As for `Cc1cc(C)c2cccc(OCc3c(Cl)ccc(S(=O)(=O)NC(C)(C)C(=O)N4CCN(C(=O)[C@@H](N)CCCCN(C)C)CC4)c3Cl)c2n1`, in assay [2], the Kb was 3.16 nM.

`Cc1ccc2cccc(OCc3c(Cl)ccc(S(=O)(=O)NC(C)(C)C(=O)N4CCN(C(=O)C[C@@H](N)CCCN(C)C)CC4)c3Cl)c2n1` showed an inhibition constant (Ki) in assay [1] of 0.794 nM. In assay [2], the Kb is 39.8 nM.

Take `Cc1ccc2cccc(OCc3c(Cl)ccc(S(=O)(=O)NC(C)(C)C(=O)NCCCNCc4c[nH]cn4)c3Cl)c2n1`: in assay [1], the Ki was 158 nM. That is a sub-micromolar value.

For `Cc1ccc2cccc(OCc3c(Cl)ccc(S(=O)(=O)NC(C)(C)C(=O)N4CCNCC4)c3Cl)c2n1`, in assay [1], affinity was put at a Ki of 25.1 nM.
